Assay [1] is described as follows: Inhibition of AP-1 and NF-kB mediated transcriptional activation in Jurkat T-cells. The note with it: Homo sapiens. In kind it is functional, cell-based. Put shortly:
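Jurkat T-cell luciferase reporter lines, stably transfected with either an NF-kB site (MHC promoter) fused to a minimal SV-40 promoter, or an AP-1 site (collagenase promoter). Cells at 1×10⁶/mL in medium with 10% serum-plus were plated 18 h ahead. Compound in 0.2% DMSO/H₂O was added for 0.5 h at 37 °C, then PMA plus PHA (1 ug/mL) for 5 h. Lysate luminescence was read; IC50 is 50% of control luciferase.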

In a further assay the test system is Caco-2. As to the kind of experiment: Caco-2 permeability coefficient value was determined.

What is called pIC50 is −log10 of the IC50, conventionally taken in molar units. Higher therefore signals a low IC50.

pIC50: −log10 of the molar value.

In turn, `CC1=CC(=O)N(Nc2nc(C(F)(F)F)nc3ccc([S+](C)[O-])cc23)C1=O` (stereo not drawn) gave a pIC50 in assay [1] of 6.00. For the molecule `CC1=CC(=O)N(Nc2nc(C(F)(F)F)nc3cc(N(C)C)ccc23)C1=O`, in the assay with Caco-2, the Pc worked out at 1.68e-06 cm/s. This molecule gave a pIC50 in assay [1] of 7.70. With `CC1=CC(=O)N(Nc2nc(C(F)(F)F)nc3cc(N4CCCCC4)ccc23)C1=O`, the pIC50 in assay [1] is 6.70. `COc1ccc2c(NN3C(=O)C=C(C)C3=O)nc(-c3cccs3)nc2c1` showed a pIC50 in assay [1] of 7.70. In assay [1], `COc1cc2c(NN3C(=O)C=C(C)C3=O)nc(-c3cccs3)nc2c(OC)c1OC` gave a pIC50 of 7.40. Against the preceding molecule, the pIC50 is 0.30 log units lower.

In turn, `CC1=CC(=O)N(Nc2nc(C(F)(F)F)nc3ccccc23)C1=O` gave a pIC50 in assay [1] of 7.00. Against the preceding molecule, the pIC50 is 0.40 log units lower. Still for that read-out and setting: the figure for `CC1=CC(=O)N(Nc2nc(-c3cccs3)nc3cc(N4CCOCC4)ccc23)C1=O` is 6.70; for `COc1cc2nc(-c3cccs3)nc(NN3C(=O)C=C(C)C3=O)c2cc1OC` it is 7.30; for `CC1=CC(=O)N(Nc2nc(C(F)(F)F)nc3cccc(C)c23)C1=O` it is 6.40. On to `COc1cccc2c(NN3C(=O)C=C(C)C3=O)nc(-c3cccs3)nc12`, for which, in assay [1], the pIC50 was 7.30.

Consider `COc1ccc2nc(C(F)(F)F)nc(NN3C(=O)C=C(C)C3=O)c2c1`, for which the pIC50 in assay [1] is 7.52. This pIC50 lies 0.22 log units higher than the previous one. As to `COc1cccc2nc(C(F)(F)F)nc(NN3C(=O)C=C(C)C3=O)c12`, the Pc in the assay with Caco-2 was determined as 1.49e-06 cm/s. For the same molecule, the pIC50 in assay [1] was 8.00.

The molecule `COc1ccc2nc(-c3cccs3)nc(NN3C(=O)C=C(C)C3=O)c2c1` registered a Pc with Caco-2 of 1.62e-06 cm/s. This molecule gave a pIC50 in assay [1] of 8.52. Regarding `CC1=CC(=O)N(Nc2nc(-c3cccs3)nc3cccc(C)c23)C1=O`, the pIC50 in assay [1] was 7.70.

For `CC1=CC(=O)N(Nc2nc(-c3cccs3)nc3cccc(F)c23)C1=O`, the pIC50 in assay [1] was 7.30. For the molecule `COc1cccc2nc(-c3cccs3)nc(NN3C(=O)C=C(C)C3=O)c12` [AS-602868], in the assay with Caco-2, the Pc was found to be 1.41e-05 cm/s. The same molecule had a pIC50 in assay [1] of 8.10. The molecule `CC1=CC(=O)N(Nc2nc(C(F)(F)F)nc3ccc(S(C)(=O)=O)cc23)C1=O` had a pIC50 in assay [1] of 5.05.

As to `CC1=CC(=O)N(Nc2nc(-c3cccs3)nc3ccccc23)C1=O`, the pIC50 in assay [1] was 7.22. The molecule `CC1=CC(=O)N(Nc2nc(C(F)(F)F)nc3ccc(O)cc23)C1=O` gave a pIC50 in assay [1] of 7.00. This pIC50 lies 0.22 log units lower than the previous one. Molecule `CC1=CC(=O)N(Nc2nc(-c3ccccc3)nc3ccccc23)C1=O` had a pIC50 in assay [1] of 7.00. Take `CSc1ccc2nc(C(F)(F)F)nc(NN3C(=O)C=C(C)C3=O)c2c1`: the negative-log IC50 (pIC50) in assay [1] was 7.10. This pIC50 and that of the molecule before are within 0.2 log units of each other.

`CC1=CC(=O)N(Nc2nc(-c3cccs3)nc3cc(N(C)C)ccc23)C1=O` gave a Pc with Caco-2 of 1.41e-06 cm/s. For the same molecule, in assay [1], the negative-log IC50 (pIC50) is 7.40. With `CC1=CC(=O)N(Nc2nc(-c3cccs3)nc3ccc(Cl)cc23)C1=O`, the pIC50 in assay [1] was 7.70.

For the origin of these results see ChEMBL document CHEMBL1136441, “The design and synthesis of novel orally active inhibitors of AP-1 and NF-kappaB mediated transcriptional activation. SAR of in vitro and in vivo studies” (Bioorg Med Chem Lett, 2003).
